Measurements published in ChEMBL document CHEMBL1124424, “Effects of steroid D-ring modification on suicide inactivation and competitive inhibition of aromatase by analogues of androsta-1,4-diene-3,17-dione” (J Med Chem, 1989).

Legend:
Aromatase [1] = target: T1, Aromatase (Homo sapiens, UniProt P11511); assay: Inactivation rate (Ki) of human placental Cytochrome P450 19A1
T1 sequence (P11511 whole entry): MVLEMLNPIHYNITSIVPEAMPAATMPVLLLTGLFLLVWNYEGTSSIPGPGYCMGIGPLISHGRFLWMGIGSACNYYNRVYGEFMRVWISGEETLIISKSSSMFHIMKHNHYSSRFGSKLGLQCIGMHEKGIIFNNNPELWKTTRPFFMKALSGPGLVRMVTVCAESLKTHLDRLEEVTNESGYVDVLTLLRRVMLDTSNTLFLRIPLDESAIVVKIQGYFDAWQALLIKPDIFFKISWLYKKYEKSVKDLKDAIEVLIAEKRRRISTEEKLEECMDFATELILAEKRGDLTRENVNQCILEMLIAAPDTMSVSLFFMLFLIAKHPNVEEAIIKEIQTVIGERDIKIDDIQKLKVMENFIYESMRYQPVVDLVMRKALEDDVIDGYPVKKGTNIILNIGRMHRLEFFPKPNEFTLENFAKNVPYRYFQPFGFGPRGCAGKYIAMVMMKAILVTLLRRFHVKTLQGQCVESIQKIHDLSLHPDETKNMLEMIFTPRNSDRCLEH
Method in brief: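 Inhibitor at four concentrations, in duplicate, was preincubated for various times with human placental microsomes and NADPH in buffer with 4% propylene glycol. Tritiated androstenedione was then added and residual aromatase activity assayed over 5 min. Loss was corrected against inhibitor-free controls, and first-order slopes gave k_app. Apparent Ki and k_inact came from a reciprocal k_app vs reciprocal concentration plot, with limiting t1/2 = ln2/k_inact.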

Aromatase [2] = target: T1, Aromatase; assay: Ratio of Ki to Km for human placental cytochrome P450 19A1
Method in brief: (§1)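 Human placental microsomes (stored at -70 °C) in incubation buffer containing 4% by weight propylene glycol. Aromatase assays ran 1–5 min with five androstenedione concentrations (0.05–1.0 μM) and varied inhibitor concentrations. Ki is the average of two determinations at each of two inhibitor concentrations, with average deviation. Androstenedione Km was determined in each experiment, and the Ki/Km ratio was calculated.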

Aromatase [3] = target: T1, Aromatase; assay: Competitive inhibition of binding to human placental Cytochrome P450 19A1; method in brief: as §1
[4] = Limiting t1/2 is the half life of aromatase inactivation in the presence of saturating concentrations of inhibitor
Method in brief: (§2)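 Human placental microsomes (stored -70 °C; protein 8.9–16.4 mg/mL, specific activity 34–101 pmol min⁻¹ (mg protein)⁻¹) preincubated with NADPH and four inhibitor concentrations for various times, in buffer with 4% propylene glycol. Tritiated androstenedione then added and remaining aromatase activity assayed 5 min. Duplicates averaged. Activity corrected against inhibitor-free controls. Apparent Ki and kinact from double-reciprocal plot of kapp vs inhibitor concentration. Limiting t1/2 = ln2/kinact.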

Aromatase [5] = target: T1, Aromatase; assay: Competitive inhibition of binding to human placental aromatase Cytochrome P450 19A1
Aromatase [6] = target: T1, Aromatase; assay: Inactivation rate (Ki) for human placental aromatase Cytochrome P450 19A1
Aromatase [7] = target: T1, Aromatase; assay: Inactivation rate (Ki) for human placental Cytochrome P450 19A1; method in brief: as §2

Row | SMILES | Ratio (Aromatase [2]) | Limiting t1/2 [4] | Ki (Aromatase [5]) | further results
1 | CC1(C=O)CCC2C(CCC3=CC(=O)C=CC32C)C1 (stereo not drawn) | – | – | – | Ki (Aromatase [1]): 3.98 µM
2 | CC1C2CCC3=CC(=O)C=CC3(C)C2CCC1(C)C(=O)O (stereo not drawn) | 23234 | – | – | Ki (Aromatase [3]): 1200 µM
3 | C[C@]12C=CC(=O)C=C1CC[C@@H]1[C@@H]2CC[C@]2(C)C(=O)CC[C@@H]12 [ANDROSTENEDONE] | – | 12.6 min | – | –
4 | CC1(C(=O)O)CCC2C(CCC3=CC(=O)C=CC32C)C1 (stereo not drawn) | 18651 | – | 893 µM | –
5 | C[C@]12C=CC(=O)C=C1CC[C@@H]1[C@@H]2CC[C@]2(C)C(=O)OC[C@@H]12 | – | 6.2 min | 0.41 µM | Ki (Aromatase [6]): 0.39 µM
6 | CC(=O)C1(C)CCC2C(CCC3=CC(=O)C=CC32C)C1 (stereo not drawn) | 670 | – | 45 µM | –
7 | CC1(CO)CCC2C(CCC3=CC(=O)C=CC32C)C1 (stereo not drawn) | – | – | – | Ki (Aromatase [1]): 8.56 µM
8 | CC12CCCC1C1CCC3=CC(=O)C=CC3(C)C1CC2 (stereo not drawn) | 8.8 | 15.2 min | 0.69 µM | Ki (Aromatase [7]): 1.1 µM
9 | COC(=O)C1(C)CCC2C(CCC3=CC(=O)C=CC32C)C1C (stereo not drawn) | 2600 | – | 103 µM | –
10 | COC(=O)C1(C)CCC2C(CCC3=CC(=O)C=CC32C)C1 (stereo not drawn) | 1898 | – | – | Ki (Aromatase [3]): 130 µM
11 | CC(=O)OCC1(C)CCC2C(CCC3=CC(=O)C=CC32C)C1 (stereo not drawn) | 273 | – | 13 µM | –
12 | CCC(=O)C1(C)CCC2C(CCC3=CC(=O)C=CC32C)C1 (stereo not drawn) | 1833 | – | 97 µM | –
13 | C[C@]12CCC(=O)C[C@@H]1CC[C@@H]1[C@@H]2CC[C@]2(C)[C@@H](O)CC[C@@H]12 [STANOLONE] | 10.6 | 12.9 min | – | Ki (Aromatase [3]): 0.22 µM; Ki (Aromatase [7]): 1.55 µM
